Calls of active or inactive are those of the source. No cut-off for these calls is given here.
How the values were obtained:
Mus musculus [1] = assay: Antidepressant activity in ICR mouse assessed as reduction of immobility time at 50 mg/kg, po after 5 days by tail suspension test; type: functional; design: scale not given: the % may be the effect or the level left
Procedure, shortened: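 Male ICR mice (18-22 g); compounds in 0.3% CMCNa dosed orally daily for 5 days, fluoxetine (10 mg/kg) once on day 5, vehicle group 5 days. One hour after day-5 dose, mouse hung by tail from lever 30 cm high for 6 min; immobility in later 4 min recorded by observer; n=10; one-way ANOVA then Dunnett's t-test.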

Mus musculus [2] = assay: Antidepressant activity in ICR mouse assessed as reduction of immobility time at 50 mg/kg, po after 5 days by forced swimming test; type: functional; design: scale not given: the % may be the effect or the level left
Procedure, shortened: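 Male ICR mice (18-22 g), housed a week on 12:12 h light-dark cycle; saponins suspended in 0.3% CMCNa, given orally once daily for 5 days; vehicle controls 5 days, fluoxetine (10 mg/kg) once on day 5. 1 h after last dose, mouse placed in water (24 °C, 10 cm deep) 6 min; immobility scored over final 4 min by blinded observer; n=10; means ± SEM, ANOVA/Dunnett.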

Mus musculus [3] = assay: Spontaneous motor activity in ICR mouse at 50 mg/kg, po; type: functional, organism-based; design: dose 50 mg/kg
Procedure, shortened: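 Locomotion of male ICR mice measured 1 h after day-5 oral dose (0.3% CMCNa suspension, daily for 5 days) with an automated activity meter in an open field (35 cm diameter); 3 min adaptation, then counts over 6 min; n=10; means ± SEM compared with vehicle by ANOVA/Dunnett.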

`CC(C)=C[C@@H]1CO[C@]23C[C@@]4(CO2)[C@@H](CC[C@@H]2[C@@]5(C)CC[C@H](O[C@H]6OC[C@H](O)[C@H](O[C@H]7O[C@H](CO)[C@H](O)[C@H](O)[C@H]7O)[C@H]6O[C@@H]6O[C@@H](CO)[C@H](O)[C@H]6O)C(C)(C)[C@@H]5CC[C@]24C)[C@H]3[C@@]1(C)O` [BACOPASAPONSIN C] was tested. Which Activity (Mus musculus [1]) did it give?
The Activity was 47%.

What about the Activity (Mus musculus [2]) of the same compound?
The Activity was 63%.

And the Activity (Mus musculus [3])?
Its Activity is “inactive”.

Which Activity (Mus musculus [1]) does the source give for `CC(C)=C[C@@H]1CO[C@]23C[C@@]4(CO2)[C@@H](CC[C@@H]2[C@@]5(C)CC[C@H](O[C@H]6OC[C@H](O)[C@H](O[C@H]7O[C@H](COS(=O)(=O)O)[C@@H](O)[C@H](O)[C@H]7O)[C@H]6O[C@@H]6O[C@@H](CO)[C@H](O)[C@H]6O)C(C)(C)[C@@H]5CC[C@]24C)[C@H]3[C@@]1(C)O` [BACOPASIDE I] here?
The Activity was 61%.

What about the Activity (Mus musculus [2]) of the same compound?
The Activity was 75%.

What about the Activity (Mus musculus [3]) of the same compound?
The Activity was “inactive”.

For `CC(C)=CC1C[C@](C)(O)[C@@H]2[C@@H]3CC[C@@H]4[C@@]5(C)CC[C@H](O[C@@H]6OC[C@H](O)[C@H](O[C@@H]7O[C@H](CO)[C@@H](O)[C@H](O)[C@H]7O)[C@H]6O[C@@H]6O[C@@H](CO)[C@H](O)[C@H]6O)C(C)(C)[C@@H]5CC[C@@]4(C)[C@]34CO[C@@]2(C4)O1` (some centres undefined) [BACOPASIDE VII], which Activity (Mus musculus [1]) is on record?
Its Activity is 8%.

And the Activity (Mus musculus [2])?
Its Activity is 20%.

And the Activity (Mus musculus [3])?
Its Activity is “inactive”.
